Laboratory results: ChEMBL document CHEMBL4396917, “Synthesis and biological evaluation of novel benzylidene-succinimide derivatives as noncytotoxic antiangiogenic inhibitors with anticolorectal cancer activity in vivo” (Eur J Med Chem, 2019)
pIC50: −log10 of the molar value. Activity calls are given as the source filed them. The rule behind the calls is not given here.

Assays:
HT-29 [1] = assay: Induction of apoptosis in human HT-29 cells assessed as necrotic cells at 10 uM after 24 hrs by Annexin V-FITC/propidium iodide staining based flow cytometric analysis (reference value: 3.9%); format: cell-based; settings: ht-29, 24 h
[2] = Induction of apoptosis in human HT-29 cells assessed as viable cells at 5 uM after 24 hrs by Annexin V-FITC/propidium iodide staining based flow cytometric analysis (reference value: 80.8 to 81.1%); format: cell-based; settings: read-out: Activity
HUVEC [3] = assay: Antimigratory activity in HUVEC assessed as reduction in VEGF-induced cell migration measured after 6 to 24 hrs by wound healing assay; format: functional, cell-based; settings: Homo sapiens
Summary of the method: (§1)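 Confluent HUVECs starved 12 h in M200 with 2% FBS, scratched with pipette tip; fresh M200 with 25 ng/mL VEGF plus vehicle, 2.5 μM sunitinib or compound (1, 2.5 μM); wound imaged at 0, 6, 12 and 24 h by inverted microscopy.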

HUVEC [4] = assay: Antiinvasive activity in HUVEC assessed as inhibition of VEGF-induced cell invasion at 10 uM after 6 hrs by crystal violet staining based transwell assay relative to control; format: functional; settings: Homo sapiens
Summary of the method: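 Transwell: 1×10⁴ HUVECs in serum-free M200 in top chamber with vehicle or compound; bottom chamber M200 with 10% FBS; 6 h at 37°C; cells on membrane underside fixed in 4% paraformaldehyde, stained 0.1% crystal violet, imaged and counted.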

HUVEC [5] = assay: Induction of apoptosis in VEGF-stimulated HUVEC assessed as necrotic cells at 1 uM after 24 hrs by Annexin V-FITC/propidium iodide staining based flow cytometric analysis (reference value: 12.1%); format: cell-based; settings: human
Summary of the method: (§2)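 HUVECs plated at 5×10^5 per well and treated 24 h with 1, 5, 10 or 20 μM. Detached and adherent cells were pooled, washed in ice-cold PBS and resuspended in fresh medium. 1×10^5 cells were stained with annexin-V-FITC in annexin-V buffer for 20 min in the dark, then PI (50 μg/mL) was added. Read-out by flow cytometry.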

HepG2 = assay: Cytotoxicity against human HepG2 cells assessed as reduction in cell growth after 72 hrs by MTT assay; format: cell-based; settings: HepG2, 72 h
HUVEC [6] = assay: Induction of apoptosis in VEGF-stimulated HUVEC assessed as late apoptotic cells at 10 uM after 24 hrs by Annexin V-FITC/propidium iodide staining based flow cytometric analysis (reference value: 11.3%); format: cell-based; settings: human; summary of the method: as §2
HT-29 [7] = assay: Induction of apoptosis in human HT-29 cells assessed as late apoptotic cells at 20 uM after 24 hrs by Annexin V-FITC/propidium iodide staining based flow cytometric analysis (reference value: 13.4%); format: cell-based; settings: ht-29, 24 h
HUVEC [8] = assay: Effect on total Src expression in VEGF-induced HUVEC at 1 to 20 uM pre-incubated for 2 hrs followed by VEGF stimulation and measured after 15 mins by Western blot analysis; format: ADME, cell-based; settings: human, 0.25 h
Summary of the method: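 HUVECs serum-starved overnight, pretreated with compound (methods: 1, 2.5, 5, 10 μM for 2 h; legend: 1, 5, 10, 20 μM for 1.5 h), then VEGF 50 ng/mL (methods: VEGF165, 15 min; legend: 30 min); lysates equalized by Bradford, ~20 μg protein resolved on gradient SDS-PAGE, immunoblotted, ECL detection.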

Mus musculus = assay: Antiangiogenic activity in Matrigel plug angiogenic Balb/c mouse model assessed as impaired vascularization by measuring loss of red colour in VEGF-supplemented matrigel at 20 to 60 mg/kg, sc measured after 15 days; format: functional, organism-based
Summary of the method: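 Balb/c nude mice (6–8 weeks), three groups, injected subcutaneously with 400 μL Matrigel alone or with VEGF (250 ng/mL) and/or compound; after 15 days plugs removed, weighed and photographed.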

HUVEC [9] = assay: Antimigratory activity in HUVEC assessed as reduction in VEGF-induced cell migration at 2.5 uM measured after 6 hrs by wound healing assay relative to control; format: functional; settings: Homo sapiens; summary of the method: as §1
HUVEC [10] = assay: Induction of apoptosis in VEGF-stimulated HUVEC assessed as early apoptotic cells at 20 uM after 24 hrs by Annexin V-FITC/propidium iodide staining based flow cytometric analysis (reference value: 7%); format: cell-based; settings: human; summary of the method: as §2
[11] = Induction of apoptosis in VEGF-stimulated HUVEC assessed as viable cells at 5 uM after 24 hrs by Annexin V-FITC/propidium iodide staining based flow cytometric analysis (reference value: 69.6%); format: cell-based; settings: human, read-out: Activity; summary of the method: as §2
HUVEC [12] = assay: Inhibition of Akt/mTOR signalling in VEGF-induced HUVEC assessed as reduction in mTOR phosphorylation at Ser2448 residue at 1 to 20 uM pre-incubated for 1.5 hrs followed by VEGF stimulation and measured after 30 mins by Western blot analysis; format: cell-based; settings: Homo sapiens
Summary of the method: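 HUVECs were starved overnight, pretreated 1.5 h with 1, 5, 10 or 20 μM, then stimulated with VEGF (50 ng/mL) for 30 min. Lysates were equalized by Bradford assay, about 20 μg protein was resolved on gradient SDS-PAGE and immunoblotted with phospho-specific antibodies. Detection by HRP secondary antibodies and ECL.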

HUVEC [13] = assay: Antimigratory activity in HUVEC assessed as reduction in VEGF-induced cell migration at 2.5 uM measured after 12 hrs by wound healing assay relative to control; format: functional; settings: Homo sapiens; summary of the method: as §1
[14] = biological target: Vascular endothelial growth factor receptor 2 (Homo sapiens) (UniProt P35968); assay: Inhibition of VEGFR2 in VEGF-stimulated HUVEC assessed as downregulation of STAT3 phosphorylation at Tyr705 residue at 1 to 10 uM pre-incubated for 2 hrs followed by VEGF stimulation and measured after 15 mins by Western blot analysis; format: cell-based
Vascular endothelial growth factor receptor 2 (Homo sapiens), sequence (P35968 whole entry): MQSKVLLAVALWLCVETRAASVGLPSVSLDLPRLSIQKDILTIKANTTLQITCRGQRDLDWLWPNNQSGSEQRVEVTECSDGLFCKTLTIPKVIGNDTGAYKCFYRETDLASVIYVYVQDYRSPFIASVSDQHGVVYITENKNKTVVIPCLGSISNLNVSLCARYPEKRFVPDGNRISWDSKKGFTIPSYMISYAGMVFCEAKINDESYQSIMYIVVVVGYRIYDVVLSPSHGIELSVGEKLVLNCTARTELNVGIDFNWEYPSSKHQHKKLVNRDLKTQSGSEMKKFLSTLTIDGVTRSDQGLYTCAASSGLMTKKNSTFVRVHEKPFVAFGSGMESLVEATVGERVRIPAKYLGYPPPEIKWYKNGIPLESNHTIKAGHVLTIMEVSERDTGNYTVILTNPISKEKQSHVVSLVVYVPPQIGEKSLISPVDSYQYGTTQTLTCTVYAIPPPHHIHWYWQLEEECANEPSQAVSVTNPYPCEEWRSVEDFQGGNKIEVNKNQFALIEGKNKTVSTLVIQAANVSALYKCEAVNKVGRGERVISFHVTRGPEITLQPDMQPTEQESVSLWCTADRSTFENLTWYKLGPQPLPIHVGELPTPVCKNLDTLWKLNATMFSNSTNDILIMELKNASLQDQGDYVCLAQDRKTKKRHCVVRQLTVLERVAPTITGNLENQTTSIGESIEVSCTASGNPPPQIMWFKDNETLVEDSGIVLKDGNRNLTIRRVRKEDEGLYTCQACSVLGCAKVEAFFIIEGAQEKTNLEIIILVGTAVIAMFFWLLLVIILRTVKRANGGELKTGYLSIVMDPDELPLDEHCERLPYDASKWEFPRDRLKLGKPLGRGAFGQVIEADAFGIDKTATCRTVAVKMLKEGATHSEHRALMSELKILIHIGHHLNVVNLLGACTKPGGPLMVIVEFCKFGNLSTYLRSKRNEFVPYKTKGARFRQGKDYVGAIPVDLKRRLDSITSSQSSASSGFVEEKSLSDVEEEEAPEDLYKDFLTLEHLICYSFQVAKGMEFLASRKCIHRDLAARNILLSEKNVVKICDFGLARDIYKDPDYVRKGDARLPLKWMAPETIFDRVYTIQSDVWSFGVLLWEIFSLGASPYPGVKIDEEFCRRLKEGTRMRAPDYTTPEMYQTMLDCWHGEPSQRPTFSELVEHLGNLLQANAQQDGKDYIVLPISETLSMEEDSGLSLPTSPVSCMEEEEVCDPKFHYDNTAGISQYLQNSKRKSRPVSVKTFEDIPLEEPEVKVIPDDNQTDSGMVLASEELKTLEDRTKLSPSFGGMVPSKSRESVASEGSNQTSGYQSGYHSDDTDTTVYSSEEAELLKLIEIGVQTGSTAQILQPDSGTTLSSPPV

HT-29 [15] = assay: Induction of apoptosis in human HT-29 cells assessed as PARP cleavage up to 20 uM after 24 to 72 hrs by Western blot analysis; format: cell-based
HT-29 [16] = assay: Antitumor activity against human HT-29 cells xenografted in mouse assessed as increase in apoptosis in tumor at 20 to 60 mg/kg, po administered every ither day for 3 weeks and measured at 20 days post treatment by TUNEL assay; format: functional, organism-based
HT-29 [17] = assay: Induction of apoptosis in human HT-29 cells assessed as caspase-3 cleavage up to 20 uM after 24 to 72 hrs by Western blot analysis; format: cell-based
Aorta = assay: Inhibition of VEGF-induced capillary sprouting in Sprague-Dawley rat aortic ring treated for every 3 days for 7 days measured on day 7 by inverted microscopy; format: functional, tissue-based
Summary of the method: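 Aortas from anesthetized Sprague-Dawley rats cut into 1-mm rings and embedded in Matrigel for 1 h at 37°C. Rings starved 1 day, then cultured in opti-MEM with 2.5% FBS and 30 ng/mL VEGF plus compound. Treatment renewed every 3 days for 7 days. Sprouting imaged on day 7 by inverted microscopy.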

HT-29 [18] = assay: Antiangiogenic activity in human HT-29 cells assessed as decrease in secreted MMP9 activity at 1 to 20 uM after 24 hrs by gelatin zymography; format: functional, cell-based
Summary of the method: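 HT29 cells treated 1, 5, 10 or 20 μM for 24 h; supernatant run non-reducing on 10% SDS-PAGE with 2% gelatin; SDS removed with 2% Triton X-100, gel incubated 48 h at 37°C in Tris pH 7.5/NaCl/CaCl2 buffer, Coomassie stained; clear MMP-2 and MMP-9 bands quantified by densitometry.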

[19] = biological target: Vascular endothelial growth factor receptor 2 (Homo sapiens) (UniProt P35968); assay: Inhibition of VEGFR2 in VEGF-stimulated HUVEC assessed as downregulation of Src phosphorylation at Tyr416 residue at 1 to 10 uM pre-incubated for 2 hrs followed by VEGF stimulation and measured after 15 mins by Western blot analysis; format: cell-based

With COc1ccc(NC(=O)c2cccc(/C=C3\CC(=O)N(c4ccc(C)cc4)C3=O)c2)cc1 the Activity (HT-29 [1]) was 2.3%, the viability at 24 h, 5 µM [2] was 75.8 to 77.9% and the inhibition (HUVEC [3]) was “Dose-dependent effect”. It also gave an inhibition at 10 µM (HUVEC [4]) of 50%, an Activity (HUVEC [5]) of 6.2% and a pIC50 (HepG2) of less than 4.00. The Activity (HUVEC [6]) was 11.7%, the Activity (HT-29 [7]) was 17.1% and the Activity (HUVEC [8]) was “Not Active”. For the same molecule, the Activity (Mus musculus) was “Active”, the inhibition at 2.5 µM (HUVEC [9]) was 30% and the Activity (HUVEC [10]) was 9.8%. For the same molecule, the viability at 24 h, 5 µM [11] was 75.4%, the inhibition (HUVEC [12]) was “Active” and the inhibition at 2.5 µM (HUVEC [13]) was 50%. For the same molecule, the inhibition [14] was “Active”, the Activity (HT-29 [15]) was “Non-Toxic” and the Activity (HT-29 [16]) was “Active”. For the same molecule, the Activity (HT-29 [17]) was “Non-Toxic”, the inhibition (Aorta) was “Dose-dependent effect” and the inhibition (HT-29 [18]) was “Active”. The inhibition [19] was “Active”.
